Compounds with a hit are over-represented: about 5% of the library has one in this group of screens.
T cruzi inh – T. cruzi replication inhibition | T. cruzi beta-gal in NIH3T3, luminescence, 90 h | actives 1.4% (n = 300,000) | inhibition, % (concentration not given with the values) | AID 1885;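 active means mean inhibition across valid replicates above about 55%, limit read from the data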;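 further: signal also drops with host cell toxicity which is not excluded here; 0% = plate median of DMSO wells and 100% = zero luminescence signal; higher percent means less beta-gal luminescence so fewer parasites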
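System: NIH/3T3 fibroblasts plus reporter T. cruzi. Medium: DMEM plus 2% FBS. Probe or stimulus: 5000 reporter trypomastigotes per well. Compound: single 50 nL compound addition per well in DMSO. Incubation: co-culture of at least 90 h after 3 h attachment. Detection: GalScreen β-gal luminescence, detergent lysis, 60 min. Evaluation: parasite load inhibition, %.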
UPR XBP1 act – activators of adaptive arm of unfolded protein response (XBP1); CHO-XBP1 luciferase reporter, IRE1-XBP1 UPR activation, luminescence; percent of tunicamycin response, DMSO as zero; activation, % at 20 µM; actives 0.33% (n = 330,000); AID 463104;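 active means versus positive control, 20 µM dose yields 30% or more activation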;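 further: 100% = tunicamycin at 10 µg/mL and 0% = DMSO only wells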
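Material: CHO cell line with stable XBP1 luciferase reporter; schedule: 16-18 h cell attachment at 37 °C, then 6 h compound exposure; signal: glow luminescence from Steady-Glo reagent; medium: serum-containing F12 medium, 10% FBS; benchmarks: tunicamycin 10 µg/mL and vehicle-only wells; read-out: percent activation relative to tunicamycin reference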
CHOP UPR activ – activators of apoptotic arm of unfolded protein response (CHOP); activation, % at 10 µM; CHO-CHOP luciferase reporter, UPR activation, luminescence; percent of tunicamycin response over DMSO baseline; actives 0.34% (n = 330,000);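 active means at 10 µM dose, activation of 40% or more, normalized to positive control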;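 further: 100% = tunicamycin at 10 µg/mL and 0% = DMSO alone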
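System: CHO-CHOP luciferase reporter cell line; amount: 500 cells/well; buffer or medium: F12 medium containing 10% fetal bovine serum; incubation: 6 h compound exposure at 37 °C after overnight seeding; measured by: luciferase luminescence after 10 min with Steady-Glo reagent; evaluation: % reporter activation, DMSO baseline versus tunicamycin full activation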
CSC inhib – cancer stem cell inhibition; actives 1.1% (n = 300,000); cancer stem cell-like cells viability, luminescence; inhibition, % at 7.5 µM; in the data active means inhibition above about 75%; tested in HMLE shEcad cells
Mdm2 MdmX PPI – inhibitors of human Mdm2/MdmX interaction; AID 485346; actives 3% (n = 330,000); SaOS-2 split-luciferase Mdm2/MdmX complementation, luminescence; inhibition, % at 8 µM; O15151+Q00987;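 active means inhibition of at least 50% at 8 µM in the primary screen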
Beta cell apopt – beta cell apoptosis inhibition; INS-1E cytokine-induced death, ATP luminescence, 48 h; percent of positive-control rescue, neutral wells zero; protection from apoptosis, % (test concentration not listed); actives 0.8% (n = 300,000);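 active means Every replicate reaches about 75%, or at least half do and their mean reaches it too, limit read from the data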;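 further: 0% = cytokine-treated negative control wells and 100% = positive control rescue; higher means more ATP so stronger rescue from cytokine killing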
Mdm2 MdmX conf – human Mdm2/MdmX binding inhibition, confirmed; shares compounds with Mdm2 MdmX PPI; luminescent assay; inhibition, % at 8 µM; actives 55% (n = 10,000); AID 489028; in the data active means inhibition above about 40%
FLuc counter – full-length luciferase inhibition in Mdm2/MdmX counter-screen; shares compounds with Mdm2 MdmX PPI; SaOS-2 full-length luciferase counterscreen, luminescence; inhibition, % at 8 µM; actives 77% (n = 6,200);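 active means mean inhibition at 8 µM reaching about 37%, which flags the compound as non-specific, limit read from the data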;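 further: p53-null SaOS-2 cells with luciferase driven by a doxycycline-inducible promoter; compound on cells about two nights before reading with doxycycline added after day one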
The depositor's hits bear a star; ? = inconclusive; / = not tested or not shown.

SMILES	T cruzi inh	UPR XBP1 act	CHOP UPR activ	CSC inhib	Mdm2 MdmX PPI	Beta cell apopt	Mdm2 MdmX conf	FLuc counter
O=c1c2ccccc2nc(-c2ccccc2)n1Cc1ccco1	19	0	4	-12	2	2	/	/
CSCCC(NC(=O)c1ccc(Cl)cc1Cl)C(=O)NCc1ccncc1 (stereo not drawn)	-6	-2	-2	-5	15	/	/	/
COc1ccc(/C=C/c2c([N+](=O)[O-])c(=O)n(C)c(=O)n2C)c(OC)c1	0	2	0	-3	15	-23	/	/
COc1cc(C2CC(c3cccs3)=NN2C(=O)CCl)ccc1OC(F)F (stereo not drawn)	61*	-13	-8	34	99*	/	100*	51*
N#CCc1nc(C(c2ccccc2)c2ccccc2)no1	-8	-2	1	2	-23	-1	/	/
CCOC(=O)c1c(NC(=O)c2c(-c3ccccc3)noc2C)sc(C)c1-c1ccccc1	63*	-4	0	40	100*	6	93*	51*
CCOc1ccc(C(NC(=O)CC)c2c(O)ccc3ccccc23)cc1 (stereo not drawn)	-15	-2	2	47	30	-5	/	/
COc1ccc(CCN2CC(C(=O)Nc3ccccc3F)CC2=O)cc1OC (stereo not drawn)	-5	-2	0	-17	-13	3	/	/
CC(=O)c1c(C)[nH]c(C(=O)OCC(=O)c2c(N)n(C)c(=O)n(C)c2=O)c1C	-10	1	0	-1	56*	-12	2	/
O=C(NCc1cn(-c2ccccc2)nc1-c1ccccc1)c1cccc([N+](=O)[O-])c1	?	-1	3	14	-7	7	/	/
CCOC(=O)C(Cc1ccc(NC(=O)/C(=C/c2ccccc2)NC(=O)c2ccccc2)cc1)N1C(=O)c2ccccc2C1=O (stereo not drawn)	-5	0	0	0	52*	-2	19	/
Cc1cc2sc3ccc(C#CC4(O)CCCCC4)cc3c(=O)c2cc1C	15	-9	-9	0	94*	8	97*	54*
CCCCOc1ccc(NC(=O)Nc2nnc(C)s2)cc1	1	2	1	26	-6	/	/	/
CN1CCC(NC(=O)c2cc(-c3cccc(Br)c3)nc3ccccc23)CC1	44	5	3	18	66*	18	38	65*
O=C(Cc1ccc(Cl)cc1)NN1C(=O)c2ccccc2C1=O	-10	0	0	-4	-16	-8	/	/
O=C(c1nn2c(C(F)(F)F)cc(-c3cccs3)nc2c1Br)N1CCCc2ccccc21	36	-4	3	26	28	16	/	/
COc1ccc(C2c3c(ncn(CCCO)c3=N)Oc3ccc4ccccc4c32)cc1 (stereo not drawn)	9	3	1	18	81*	5	70*	57*
O=C(COC(=O)c1c2c(nc3ccccc13)CCCC2)Nc1ccc2c(c1)OCO2	13	6	-1	13	41	9	/	/
CC(=O)Nc1ccc(-c2cn3cc(C)ccc3n2)cc1	3	1	1	-10	-56	-3	/	/
CC(=O)Nc1cn(-c2ccccc2)nc1-c1ccccc1	-7	2	2	-2	19	-7	/	/
O=C1c2ccccc2C(=O)C12OC2c1ccc(Cl)cc1 (stereo not drawn)	-7	-4	103*	15	81*	5	-8	/
O=C(Nc1ccccc1F)c1ccc(Cn2cc(Cl)cn2)cc1	-10	4	0	11	-19	-4	/	/
CC(C)CC(C(=O)O)N1C(=O)C2C3CC(C2C1=O)C1C(c2ccccc2)c2sc(=O)[nH]c2SC31 (stereo not drawn)	-12	1	0	5	22	-13	/	/
O=c1nc(Nc2ccc(OCc3ccccc3)cc2)sc2ncccc12	5	0	-1	48	69*	-4	82*	23
Cc1ccccc1C(=O)NC1CCN(CC(=O)Nc2ccccc2Cl)CC1	8	-4	2	-6	6	1	/	/
SMILES	T cruzi inh	UPR XBP1 act	CHOP UPR activ	CSC inhib	Mdm2 MdmX PPI	Beta cell apopt	Mdm2 MdmX conf	FLuc counter
CCC(=S)/C=C1\Sc2ccccc2N1CCCS(=O)(=O)O	2	-1	1	-11	-21	/	/	/
S=C(NNc1ccc2ccccc2c1)NC1CCCCC1	16	-1	5	/	64*	-6	55*	34
O=C1CN(C(=O)COc2cccc(F)c2)c2ccccc2N1	3	0	2	/	5	5	/	/
CC(C)[C@H](NC(=O)N1CC(=O)Nc2ccccc21)C(=O)N1CCC(C(=O)O)CC1	-4	-4	0	-4	3	-8	/	/
CC(=O)n1cc(N(C(=O)CCl)c2ccc(Cl)cc2)c2ccccc21	66*	-8	-8	30	99*	1	100*	8
CCOC(=O)C1(Nc2nccs2)Sc2ccccc2NC1=O (stereo not drawn)	-5	0	-2	52	57*	-2	62*	58*
c1ccc(-c2oc3ncnc(NCCCn4ccnc4)c3c2-c2ccccc2)cc1	49	4	2	1	31	/	/	/
Cc1cc(C)c2nc(NNC(=O)c3cc(-c4cccs4)nc4ccccc34)sc2c1	46	-1	-2	97*	77*	/	68*	57*
Cc1nc(SCC(=O)Nc2ccc(S(=O)(=O)N3CCOCC3)cc2)c2c(C)c(C)sc2n1	/	-1	0	21	82*	11	44*	29
Cn1c2ccccc2c(=O)c2cc(C#CC3(O)CCCCC3)ccc21	5	-8	-6	-1	69*	9	53*	169*
COCCCN(C(=O)CC1OC(=O)c2ccccc21)c1c(N)n(Cc2ccccc2)c(=O)[nH]c1=O (stereo not drawn)	-1	-6	3	-14	15	-2	/	/
COc1ccc(Cl)cc1NC(=O)CN(C)CC(=O)N1CC(=O)Nc2ccccc21	/	-3	0	/	28	-2	/	/
Oc1ccc(-c2cc(-c3ccc(O)cc3)nc(-c3ccccc3)n2)cc1	55*	5	1	105*	83*	-1	29	/

Screening results from PubChem.
